ChEMBL document CHEMBL3259769, “Symmetric adamantyl-diureas as soluble epoxide hydrolase inhibitors” (Bioorg Med Chem Lett, 2014)
≈ marks a conversion by molar mass, not a printed value.

Experiments:
[1] = biological target: T1, Bifunctional epoxide hydrolase 2 (Homo sapiens, UniProt P34913); experiment: Inhibition of recombinant human soluble epoxide hydrolase using CMNPC as substrate preincubated for 5 mins followed by substrate addition measured at 5 mins post substrate addition by fluorescence assay in presence of 0.1 mg/mL BSA
T1 sequence (P34913 whole entry): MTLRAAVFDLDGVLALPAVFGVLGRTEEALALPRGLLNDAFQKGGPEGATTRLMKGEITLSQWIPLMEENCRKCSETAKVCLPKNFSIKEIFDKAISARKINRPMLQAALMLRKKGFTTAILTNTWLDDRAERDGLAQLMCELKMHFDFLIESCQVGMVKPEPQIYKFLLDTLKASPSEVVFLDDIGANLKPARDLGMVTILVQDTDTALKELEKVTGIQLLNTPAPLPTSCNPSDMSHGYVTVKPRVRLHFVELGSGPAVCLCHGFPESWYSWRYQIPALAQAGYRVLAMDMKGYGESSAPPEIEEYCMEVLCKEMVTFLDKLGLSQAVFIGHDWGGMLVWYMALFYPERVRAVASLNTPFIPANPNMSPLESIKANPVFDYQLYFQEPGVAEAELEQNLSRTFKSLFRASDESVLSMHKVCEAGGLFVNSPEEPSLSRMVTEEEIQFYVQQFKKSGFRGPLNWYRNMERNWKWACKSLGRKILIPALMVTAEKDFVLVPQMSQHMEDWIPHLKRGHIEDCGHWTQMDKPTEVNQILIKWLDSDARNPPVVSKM

[2] = biological target: T2, Bifunctional epoxide hydrolase 2 (Homo sapiens) (UniProt P34913)
T2 sequence (whole entry): T1 sequence (P34913 whole entry)

[3] = Metabolic stability in human liver microsomes assessed as compound remaining at 1 uM preincubated for 5 mins followed by NADPH addition measured after 30 mins by LC/MS/MS analysis; type: ADME; settings: read-out: Stability
Procedure, shortened: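 Human liver microsomes (1 mg/mL final) in 0.1 M potassium phosphate, pH 7.4, 3 mM MgCl2, 1 mM EDTA, were preincubated with inhibitor 5 min at 37 °C. Reaction was started with NADPH generating system and run 30 min at 37 °C. Quenched with one volume methanol containing 200 nM CUDA surrogate. LC/MS/MS; % remaining; triplicate average.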

[4] = Solubility of the compound in sodium phosphate buffer at pH 7.4 after 24 hrs by LC/MS/MS analysis; type: physicochemical
Procedure, shortened: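 Compound suspended in 0.1 M sodium phosphate buffer, pH 7.4, containing 1% DMSO, held 24 h at 30 °C, then 1 h at rt. Centrifuged 10,000 rpm for 10 min; supernatant diluted 5-fold in methanol, 15 min at rt to precipitate salt, then re-centrifuged. Supernatant stored at -20 °C until LC/MS-MS quantitation.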

[5] = biological target: T1, Bifunctional epoxide hydrolase 2; experiment: Displacement of ACPU from recombinant human soluble epoxide hydrolase after 1.5 hrs by FRET assay
Procedure, shortened: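 Human sEH was preincubated with an equimolar amount of the fluorescent reporter ACPU for 2 h at rt. The complex (20 nM) was used in 100 mM sodium phosphate with 0.1% gelatin, pH 7.4, on gelatin-precoated plates. Inhibitor was added as 12 two-fold dilutions, with DMSO as control, and incubated 1.5 h. Fluorescence (ex 280/em 450 nm) was normalised to baseline and fitted to a three-state equilibrium model to give Ki.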

[6] = Metabolic stability in human liver microsomes assessed as compound remaining at 1 uM after 30 mins by LC/MS/MS analysis in absence of NADPH; type: ADME; settings: read-out: Stability
Procedure, shortened: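 Inhibitor added to human liver microsomes (1 mg/mL final) in 0.1 M potassium phosphate, pH 7.4, with 3 mM MgCl2 and 1 mM EDTA. After 5 min at 37 °C, buffer was added in place of NADPH generating system, then 30 min at 37 °C. Stopped with one volume methanol containing 200 nM CUDA surrogate. LC/MS/MS; % remaining; triplicate average.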

[7] = biological target: T1, Bifunctional epoxide hydrolase 2; experiment: Inhibition of recombinant human soluble epoxide hydrolase using CMNPC as substrate preincubated for 5 mins followed by substrate addition measured at 5 mins post substrate addition by fluorescence assay in presence of 1 mg/mL BSA

Row | IC50 [1] [nM] | T1/2 [2] [min] | remaining at 0.5 h, 1 µM [3] [%] | solubility at 24 h [4] [µM] | Ki [5] [nM] | remaining at 0.5 h, 1 µM [6] [%] | IC50 [7] [nM] | SMILES
1 | 26.3 | – | – | – | – | – | – | O=C(NCCCCNC(=O)NCC12CC3CC(CC(C3)C1)C2)NCC12CC3CC(CC(C3)C1)C2
2 | 7.2 | – | – | – | – | – | – | O=C(NCCCCNC(=O)NC12CC3CC(CC(C3)C1)C2)NC12CC3CC(CC(C3)C1)C2
3 | 10.4 | – | – | – | – | – | – | O=C(NCCCCNC(=O)NC1C2CC3CC(C2)CC1C3)NC1C2CC3CC(C2)CC1C3 (configuration not stated)
4 | 780 | – | – | – | – | – | – | O=C(NCC12CC3CC(CC(C3)C1)C2)Nc1ccc(NC(=O)NCC23CC4CC(CC(C4)C2)C3)cc1
5 | 2.6 | 2.5 | 36 | 5 (≈ 2.49 µg/mL) | 2.4 | 100 | 4.1 | O=C(NCCCCCCCCNC(=O)NC1C2CC3CC(C2)CC1C3)NC1C2CC3CC(C2)CC1C3 (configuration not stated)
6 | 997 | – | – | – | – | – | – | O=C(NCCCCCCCCNC(=O)NC12CC3CC(CC(C3)C1)C2)NC12CC3CC(CC(C3)C1)C2
7 | 0.5 | 11 | 11 | 10 (≈ 5.55 µg/mL) | 3.1 | 100 | 0.8 | CC(NC(=O)NCCCCCCCCNC(=O)NC(C)C12CC3CC(CC(C3)C1)C2)C12CC3CC(CC(C3)C1)C2 (configuration not stated)
8 | 1.2 | 8 | 24 | 10 (≈ 4.99 µg/mL) | 2.7 | 92 | 2.5 | CC(NC(=O)NCCCCNC(=O)NC(C)C12CC3CC(CC(C3)C1)C2)C12CC3CC(CC(C3)C1)C2 (configuration not stated)
9 | 1.2 | – | 19 | 5 (≈ 1.64 µg/mL) | – | 93 | 1.3 | O=C(NC12CC3CC(CC(C3)C1)C2)NC12CC3CC(CC(C3)C1)C2
10 | 39.7 | – | – | – | – | – | – | O=C(NCC1CCN(C(=O)NCC23CC4CC(CC(C4)C2)C3)CC1)NCC12CC3CC(CC(C3)C1)C2
11 | 2.3 | – | – | – | – | – | – | CCC(CNC(=O)NCCCCNC(=O)NCC(CC)C12CC3CC(CC(C3)C1)C2)C12CC3CC(CC(C3)C1)C2 (configuration not stated)
12 | 179 | – | – | – | – | – | – | O=C(NCCNC(=O)NCC12CC3CC(CC(C3)C1)C2)NCC12CC3CC(CC(C3)C1)C2
13 | – | – | 22 | 5 (≈ 1.12 µg/mL) | – | 100 | – | O=C(NC1CCCCC1)NC1CCCCC1 [1,3-DICYCLOHEXYLUREA]
14 | – | 10 | 3 | 50 (≈ 24.9 µg/mL) | 3.4 | 102 | 0.7 | O=C(NCCCCCCNC(=O)NCC12CC3CC(CC(C3)C1)C2)NCC12CC3CC(CC(C3)C1)C2
15 | 1440 | – | – | – | – | – | – | CCC(CNC(=O)NCCCCCCCCNC(=O)NCC(CC)C12CC3CC(CC(C3)C1)C2)C12CC3CC(CC(C3)C1)C2 (configuration not stated)
16 | 7.3 | – | – | – | – | – | – | O=C(NCCCCCCCCNC(=O)NCC12CC3CC(CC(C3)C1)C2)NCC12CC3CC(CC(C3)C1)C2
17 | 19.5 | – | – | – | – | – | – | O=C(Nc1ccc(NC(=O)NC23CC4CC(CC(C4)C2)C3)cc1)NC12CC3CC(CC(C3)C1)C2
18 | 161 | – | – | – | – | – | – | CC(NC(=O)Nc1ccc(NC(=O)NC(C)C23CC4CC(CC(C4)C2)C3)cc1)C12CC3CC(CC(C3)C1)C2 (configuration not stated)
